Like-named read-outs stand apart in the source and are kept apart here. Each block holds one molecule with its values, some of them ahead of it.
Legend:
chicken BCRP = conditions: ref Zhang et al., 2018; cited from earlier work
CYP2H1 mRNA [1] = test: RT-PCR analysis of CYP2H1 mRNA in chicken primary hepatocytes; format: cell-based; conditions: 500 µM metyrapone 24 h
Outline: (§1)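 Primary broiler-embryo hepatocytes grown to 70% confluency in 6-well plates. Transfected 24 h with CXR-targeting or scrambled control siRNA, then exposed to CXR agonist 24 h. Total RNA extracted with TRIzol and reverse-transcribed. Target mRNA quantified by SYBR Green real-time PCR against β-actin, 2^−ΔΔCt method. Three independent experiments, mean ± SD.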

BCRP protein [2] = format: in vivo; conditions: metyrapone single oral 150 mg per chicken, 24 h
Outline: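 Third-week-old chickens (6 per group), untreated or given a single oral CXR agonist dose of 150 mg per chicken, killed by CO2 24 h later. Tissues snap-frozen. Protein extracted with RIPA and quantified by BCA. Separated by 5–12% SDS-PAGE, blotted to PVDF. Probed with anti-BCRP 1:500 and anti-β-tubulin 1:5,000 overnight at 4°C. ECL detection; densitometry normalized to β-tubulin.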

BCRP = test: Mitoxantrone accumulation assay; format: cell-based, chicken
Outline: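 Hepatocytes isolated from livers of 14-day-old Arbor Acres broiler embryos, grown in M199 with transferrin, penicillin and streptomycin (37°C, 5% CO2). Exposed 24 h to CXR agonist alone or with BCRP inhibitor; untreated cells served as negative control. All wells then loaded with mitoxantrone 1 h, trypsinized, washed 3× PBS. Intracellular fluorescence read by flow cytometry at 633 nm excitation. At least 3 independent experiments, mean ± SD.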

CYP2H1 mRNA [3] = test: RT-PCR analysis of CYP2H1 mRNA in tissues of chickens treated with metyrapone; format: in vivo; conditions: metyrapone single oral 150 mg per chicken, 24 h
Outline: (§2)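 Twelve third-week-old chickens of similar weight in two groups of 6: untreated, or a single oral CXR agonist dose of 150 mg per chicken. Killed by CO2 asphyxiation 24 h later. Tissues snap-frozen and stored −70°C. RNA extracted with TRIzol and reverse-transcribed. mRNA quantified by SYBR Green real-time PCR with β-actin reference, 2^−ΔΔCt. Mean ± SD.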

ABCG2 mRNA [4] = test: RT-PCR analysis of ABCG2 mRNA in chicken primary hepatocytes; format: cell-based; conditions: hepatocytes transfected with siCXR, 500 µM metyrapone 24 h
Outline: as §1

BCRP protein [5] = test: Western blot analysis of BCRP protein expression in chicken primary hepatocytes; format: cell-based
Outline: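 Primary hepatocytes exposed 24 h to a range of CXR agonist concentrations, or siRNA-knocked-down first (CXR-targeting vs scrambled) and then agonist-treated 24 h. Lysed in RIPA, protein by BCA, separated on 5–12% SDS-PAGE, transferred to PVDF. Blocked with 5% milk 1 h. Probed overnight at 4°C with anti-BCRP 1:500 and anti-β-tubulin 1:5,000, then secondary 1:4,000 1 h at 37°C. ECL detection; densitometry normalized to β-tubulin.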

ABCG2 mRNA [6] = test: RT-PCR analysis of ABCG2 mRNA in tissues of chickens treated with metyrapone; format: in vivo; conditions: metyrapone single oral 150 mg per chicken, 24 h
Outline: as §2

[7] = ref Anadon et al., 2008; cited from earlier work
[8] = Pharmacokinetic study of orally administered florfenicol in chicken; format: in vivo; conditions: female, HY-Line Brown, plasma, po, 20 mg/kg
[9] = Arbor Acres broilers, ref Liu et al., 2018; cited from earlier work

Structure (SMILES): CC[C@H]1OC(=O)C[C@@H](O)[C@H](C)[C@@H](O[C@@H]2O[C@H](C)[C@@H](O)[C@H](N(C)C)[C@H]2O)[C@@H](CCN2C[C@H](C)C[C@H](C)C2)C[C@@H](C)C(=O)/C=C/C(C)=C/[C@@H]1CO[C@@H]1O[C@H](C)[C@@H](O)[C@@H](OC)[C@H]1OC [tilmicosin]
Transport by chicken BCRP (chicken BCRP): actively transported

Induction of CYP2H1 mRNA upon metyrapone treatment, CXR expression vector (CYP2H1 mRNA [1]; hepatocytes transfected with CXR expression vector): 5.1 fold
Induction of CYP2H1 mRNA by metyrapone after knockdown of CXR (CYP2H1 mRNA [1]; hepatocytes transfected with siCXR): 0.5 fold
CYP2H1 mRNA expression increase (CYP2H1 mRNA [3]; duodenum): 5.6 fold
Effect on expression of CYP2H1 (CYP2H1 mRNA [3]; ileum): did not influence
CYP2H1 mRNA expression increase (CYP2H1 mRNA [3]; jejunum): 1.7 fold
CYP2H1 mRNA expression increase (CYP2H1 mRNA [3]; kidney): 8 fold
CYP2H1 mRNA expression increase (CYP2H1 mRNA [3]; liver): 3.6 fold
Structure (SMILES): CC(C)(C(=O)c1cccnc1)c1cccnc1 [metyrapone, Metyrapone]
BCRP protein expression increase (BCRP protein [2]; duodenum): 1.4 fold
BCRP protein expression increase (BCRP protein [2]; jejunum): 1.3 fold
BCRP protein expression increase (BCRP protein [2]; kidney): 1.6 fold
BCRP protein expression increase (BCRP protein [2]; liver): 1.6 fold
Intracellular mitoxantrone fluorescence lower than in untreated cells (BCRP; 500 µM metyrapone pretreatment 24 h, 5 µM mitoxantrone 1 h, P < 0.01): 33%
Induction of ABCG2 at the mRNA level by metyrapone after knockdown of CXR (ABCG2 mRNA [4]): 0.7 fold
Induction of ABCG2 at the protein level by metyrapone after knockdown of CXR (BCRP protein [5]; hepatocytes transfected with siCXR, 500 µM metyrapone 24 h): 0.7 fold
BCRP protein expression, fold vs negative control cells (BCRP protein [5]; increasing concentrations of metyrapone, 24 h, chicken primary hepatocytes): up to 2.8 fold
ABCG2 mRNA expression increase (ABCG2 mRNA [6]; duodenum): 1.8 fold
Effect on expression of ABCG2 (ABCG2 mRNA [6]; ileum): did not influence
ABCG2 mRNA expression increase (ABCG2 mRNA [6]; jejunum): 1.6 fold
ABCG2 mRNA expression increase (ABCG2 mRNA [6]; kidney): 2.2 fold
ABCG2 mRNA expression increase (ABCG2 mRNA [6]; liver): 2.1 fold

Structure (SMILES): CS(=O)(=O)c1ccc([C@@H](O)[C@H](N)CF)cc1 [florfenicol amine]
Eliminated by renal excretion as metabolite florfenicol amine [7]: 25%

Structure (SMILES): CCN1CCN(c2cc3c(cc2F)c(=O)c(C(=O)O)cn3C2CC2)CC1 [enrofloxacin]
Transport by chicken BCRP (chicken BCRP): actively transported

Structure (SMILES): CC1(C)S[C@@H]2[C@H](NC(=O)[C@H](N)c3ccccc3)C(=O)N2[C@H]1C(=O)O [ampicillin]
Transport by chicken BCRP (chicken BCRP): actively transported

Structure (SMILES): COc1ccc2c3c([nH]c2c1)[C@H](CC(C)C)N1C(=O)[C@H](CCC(=O)OC(C)(C)C)NC(=O)[C@@H]1C3 [Ko143]
Effect on metyrapone-induced mitoxantrone efflux activity (BCRP; cotreatment of Ko143 with 500 µM metyrapone): reversed

Vd/F [8]: 0.24 ± 0.05 L/kg
half-life [8]: 2.13 ± 0.45 h
Structure (SMILES): CS(=O)(=O)c1ccc([C@@H](O)[C@@H](CF)NC(=O)C(Cl)Cl)cc1 [Florfenicol, florfenicol]
Transport by chicken BCRP (chicken BCRP): actively transported
Absorption upon coadministration of gefitinib (a BCRP inhibitor) [9]: more extensively absorbed

Source: paper PMC9673116 (Poultry Science, 2022)
